Measurements from ChEMBL document CHEMBL1139344, “Antagonists of the human A(2A) adenosine receptor. 4. Design, synthesis, and preclinical evaluation of 7-aryltriazolo[4,5-d]pyrimidines” (J Med Chem, 2009).
Values after ≈ are worked out from the molar mass of the structure shown. Active and inactive are the calls of the source. No cut-off for these calls is given here.

Legend:
[1] = Solubility at neutral pH; assay type: physicochemical
[2] = molecular target: T1, Adenosine receptor A1 (Homo sapiens, UniProt P30542); assay: Displacement of radioligand from human recombinant adenosine A1 receptor at 21 degC after 90 mins by cell-based microplate scintillation counting
T1 sequence (P30542 whole entry): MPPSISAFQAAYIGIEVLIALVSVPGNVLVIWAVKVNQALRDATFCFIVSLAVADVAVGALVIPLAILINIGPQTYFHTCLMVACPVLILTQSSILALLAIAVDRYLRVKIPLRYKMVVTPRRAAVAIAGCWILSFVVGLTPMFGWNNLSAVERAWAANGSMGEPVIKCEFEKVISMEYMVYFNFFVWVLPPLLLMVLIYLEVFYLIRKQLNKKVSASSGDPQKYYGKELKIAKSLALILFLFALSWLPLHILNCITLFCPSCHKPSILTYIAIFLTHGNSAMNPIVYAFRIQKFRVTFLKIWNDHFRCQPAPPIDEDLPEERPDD

[3] = tested on: Rattus norvegicus; assay: Reversal of haloperidol-induced hypolocomotion in po dosed Sprague-Dawley rat assessed as minimal effective dose administered 120 mins prior to testing done for 60 mins; assay type: functional; settings: read-out: MED
In short: (§1)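 Haloperidol (0.2 mg/kg ip) used to induce hypolocomotion; antagonist given orally over 0.01-10 mg/kg in mouse and rat; activity scored as time spent active during a 60 min session; p < 0.05 versus vehicle (+haloperidol) control; minimal effective dose taken as lowest active dose.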

[4] = tested on: Mus musculus; assay: Reversal of haloperidol-induced hypolocomotion in po dosed TO mouse assessed as minimal effective dose administered 15 mins prior to testing done for 60 mins; assay type: functional; settings: read-out: MED; in short: as §1
[5] = molecular target: T2, Adenosine receptor A3 (Homo sapiens, UniProt P0DMS8); assay: Displacement of radioligand from human recombinant adenosine A3 receptor at 21 degC after 60 mins by cell-based microplate scintillation counting
T2 sequence (P0DMS8 whole entry): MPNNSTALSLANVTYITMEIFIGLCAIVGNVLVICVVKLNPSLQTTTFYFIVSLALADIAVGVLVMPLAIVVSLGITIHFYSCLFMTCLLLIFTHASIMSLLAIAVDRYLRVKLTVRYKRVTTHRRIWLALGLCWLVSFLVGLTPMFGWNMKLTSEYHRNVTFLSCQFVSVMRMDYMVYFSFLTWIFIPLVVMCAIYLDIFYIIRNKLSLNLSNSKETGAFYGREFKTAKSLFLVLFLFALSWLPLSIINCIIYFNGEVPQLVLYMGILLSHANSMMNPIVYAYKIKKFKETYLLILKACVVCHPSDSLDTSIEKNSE

[6] = molecular target: T3, Adenosine receptor A2b (Homo sapiens, UniProt P29275); assay: Displacement of radioligand from human recombinant adenosine A2B receptor at 21 degC after 60 mins by cell-based microplate scintillation counting
T3 sequence (P29275 whole entry): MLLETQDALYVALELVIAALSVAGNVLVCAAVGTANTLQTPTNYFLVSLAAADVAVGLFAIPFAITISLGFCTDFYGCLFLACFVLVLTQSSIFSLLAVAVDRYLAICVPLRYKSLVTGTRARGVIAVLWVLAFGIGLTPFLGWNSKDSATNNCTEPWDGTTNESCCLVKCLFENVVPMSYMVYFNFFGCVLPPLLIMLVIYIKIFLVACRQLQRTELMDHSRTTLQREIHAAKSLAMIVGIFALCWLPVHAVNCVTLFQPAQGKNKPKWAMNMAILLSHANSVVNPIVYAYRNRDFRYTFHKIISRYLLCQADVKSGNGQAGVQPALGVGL

[7] = tested on: Rattus norvegicus; assay: Reversal of haloperidol-induced hypolocomotion in Sprague-Dawley rat assessed as time spent for locomotor activity at 30 mg/kg, po administered 120 mins prior and measured for 60 mins; assay type: functional, organism-based; design: dose 30 mg/kg
[8] = Aqueous solubility in phosphate buffered saline; assay type: physicochemical
[9] = tested on: Mus musculus; assay: Reversal of haloperidol-induced hypolocomotion in TO mouse assessed as time spent for locomotor activity at 30 mg/kg, po administered 15 mins prior and measured for 60 mins; assay type: functional, organism-based; design: dose 30 mg/kg
[10] = tested on: Liver microsomes; assay: Metabolic stability in rat liver microsomes after 30 mins; assay type: ADME, Microsome; settings: 0.5 h
In short: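 Turnover by rodent liver microsomes measured as percent turnover after 30 min.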

[11] = molecular target: Adenosine receptor A2a (Homo sapiens, UniProt P29274); assay: Displacement of radioligand from human recombinant adenosine A2A receptor at 21 degC after 90 mins by cell-based microplate scintillation counting
Sequence of Adenosine receptor A2a (P29274 whole entry): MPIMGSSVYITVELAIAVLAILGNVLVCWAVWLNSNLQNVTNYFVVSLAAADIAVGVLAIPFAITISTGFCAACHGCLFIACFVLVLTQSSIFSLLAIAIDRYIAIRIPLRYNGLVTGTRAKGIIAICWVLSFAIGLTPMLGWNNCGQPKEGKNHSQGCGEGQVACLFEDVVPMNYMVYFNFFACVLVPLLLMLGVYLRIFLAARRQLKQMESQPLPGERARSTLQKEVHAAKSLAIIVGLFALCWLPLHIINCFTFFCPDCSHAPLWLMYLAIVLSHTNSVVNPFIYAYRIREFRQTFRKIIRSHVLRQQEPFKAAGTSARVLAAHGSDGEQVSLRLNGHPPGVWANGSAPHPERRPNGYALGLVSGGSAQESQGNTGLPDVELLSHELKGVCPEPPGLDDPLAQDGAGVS

[12] = tested on: Mus musculus; assay: Reversal of haloperidol-induced hypolocomotion in po dosed TO mouse assessed as time spent for locomotor activity administered 120 mins prior to testing done for 60 mins; assay type: functional, organism-based; in short: as §1
[13] = tested on: Rattus norvegicus; assay: Reversal of haloperidol-induced hypolocomotion in po dosed Sprague-Dawley rat assessed as time spent for locomotor activity administered 15 mins prior to testing done for 60 mins; assay type: functional, organism-based; in short: as §1
[14] = tested on: Rattus norvegicus; assay: Reversal of haloperidol-induced hypolocomotion in Sprague-Dawley rat assessed as time spent for locomotor activity at 1 mg/kg, po administered 120 mins prior to testing done for 60 mins; assay type: functional, organism-based; design: dose 1 mg/kg; in short: as §1
[15] = tested on: Mus musculus; assay: Reversal of haloperidol-induced hypolocomotion in TO mouse assessed as time spent for locomotor activity at 0.3 mg/kg, po administered 15 mins prior to testing done for 60 mins; assay type: functional, organism-based; design: dose 0.3 mg/kg; in short: as §1
[16] = tested on: Mus musculus; assay: Reversal of haloperidol-induced hypolocomotion in TO mouse assessed as time spent for locomotor activity at 1 mg/kg, po administered 15 mins prior to testing done for 60 mins; assay type: functional, organism-based; design: dose 1 mg/kg; in short: as §1

Compound | solubility [1] | Ki [2] | Ki [5] | Ki [6] | solubility [8] | Stability [10] | Ki [11] | minimal effective dose [3] | minimal effective dose [4] | Activity [7] | Activity [9] | Activity [12] | Activity [13] | Activity [14] | Activity [15] | Activity [16]
Nc1nc(-c2ccco2)c2nnn(Cc3ccccc3N)c2n1 | – | 63 nM | 302 nM | 123 nM | – | – | – | 10 mg/kg | 10 mg/kg | – | – | – | – | – | – | –
Nc1nc(-c2ccco2)c2nnn(Cc3ccc([N+](=O)[O-])cc3)c2n1 | – | 769 nM | 1230 nM | 440 nM | 30 µM (≈ 10.1 µg/mL) | Stable | 28 nM | – | – | inactive | inactive | – | – | – | – | –
Nc1nc(-c2cc[nH]n2)c2nnn(Cc3ccccc3F)c2n1 | – | 1660 nM | 1290 nM | 1780 nM | 30 µM (≈ 9.31 µg/mL) | Stable | 239 nM | – | – | inactive | inactive | – | – | – | – | –
CCn1c(=O)c2c(nc(/C=C/c3ccc(OC)c(OC)c3)n2C)n(CC)c1=O | – | – | – | – | – | – | – | – | – | – | – | – | – | Active | Active | –
CS(=O)(=O)O.Cc1cc(Cn2nnc3c(-c4ccco4)nc(N)nc32)ccc1N | 36 mg/mL | – | – | – | – | – | – | – | – | – | – | – | – | – | – | –
Nc1nc(-c2ccco2)c2nnn(Cc3cccs3)c2n1 | – | 117 nM | 123 nM | 88 nM | – | – | 2.3 nM | 30 mg/kg | 30 mg/kg | – | – | – | – | – | – | –
Nc1nc(-c2ccco2)c2nnn(Cc3ccccc3)c2n1 | – | 83 nM | 285 nM | 122 nM | 30 µM (≈ 8.77 µg/mL) | Stable | 1.9 nM | – | – | inactive | inactive | – | – | – | – | –
Nc1nc(-c2ccco2)c2nnn(Cc3ccccn3)c2n1 | – | 1120 nM | 1080 nM | 258 nM | – | – | 12 nM | – | – | – | – | inactive | inactive | – | – | –
Nc1cccc(Cn2nnc3c(-c4ccco4)nc(N)nc32)c1 | – | 131 nM | 792 nM | 270 nM | – | – | 2.5 nM | – | – | – | – | – | – | – | – | Active
Nc1nc(-c2nccs2)c2nnn(Cc3ccccc3F)c2n1 | – | 553 nM | 2200 nM | 271 nM | 30 µM (≈ 9.82 µg/mL) | – | 8.5 nM | – | – | inactive | inactive | – | – | – | – | –
Nc1nc(-c2ccco2)c2nnn(Cc3ccsc3)c2n1 | – | 78 nM | 136 nM | 164 nM | – | – | 1.9 nM | – | – | – | – | inactive | inactive | – | – | –
COC(=O)c1cccc(Cn2nnc3c(-c4ccco4)nc(N)nc32)c1 | – | 105 nM | 1170 nM | 907 nM | 30 µM (≈ 10.5 µg/mL) | Stable | 4.1 nM | – | – | – | – | – | – | – | – | –
Nc1nc(-c2ncco2)c2nnn(Cc3ccccc3F)c2n1 | – | 599 nM | 2110 nM | 836 nM | – | – | 41 nM | – | – | – | – | – | – | – | – | –
N#Cc1ccc(Cn2nnc3c(-c4ccco4)nc(N)nc32)cc1 | – | 738 nM | 1050 nM | 885 nM | 30 µM (≈ 9.52 µg/mL) | Stable | 73 nM | – | – | inactive | inactive | – | – | – | – | –

Continued, in another order:

solubility [1] | Ki [2] | Ki [5] | Ki [6] | solubility [8] | Stability [10] | Ki [11] | Compound | minimal effective dose [3] | minimal effective dose [4] | Activity [7] | Activity [9] | Activity [12] | Activity [13] | Activity [14] | Activity [15] | Activity [16]
18 mg/mL | – | – | – | – | – | – | Cc1cc(Cn2nnc3c(-c4ccco4)nc(N)nc32)ccc1N.Cl.Cl | – | – | – | – | – | – | – | – | –
– | 26 nM | 221 nM | 118 nM | – | – | 1 nM | CCc1cc(Cn2nnc3c(-c4ccco4)nc(N)nc32)ccc1N | – | – | – | – | inactive | inactive | – | – | –
– | 733 nM | 530 nM | 593 nM | 30 µM (≈ 11.3 µg/mL) | Stable | 10.8 nM | CC(C)NC(=O)c1cccc(Cn2nnc3c(-c4ccco4)nc(N)nc32)c1 | – | – | inactive | inactive | – | – | – | – | –
– | 105 nM | 440 nM | 109 nM | 30 µM (≈ 9.31 µg/mL) | Stable | 2.7 nM | Nc1nc(-c2ccco2)c2nnn(Cc3ccccc3F)c2n1 | – | – | inactive | inactive | – | – | – | – | –
– | 19 nM | 260 nM | 6 nM | 30 µM (≈ 9.73 µg/mL) | Stable | 2.1 nM | Cc1ccc(-c2nc(N)nc3c2nnn3Cc2ccccc2F)o1 | 3 mg/kg | 3 mg/kg | inactive | inactive | – | – | – | – | –
– | 1130 nM | 2470 nM | 937 nM | 30 µM (≈ 11.7 µg/mL) | Stable | 22 nM | CC(C)N(C)C(=O)c1cccc(Cn2nnc3c(-c4ccco4)nc(N)nc32)c1 | – | – | inactive | inactive | – | – | – | – | –
– | 3620 nM | – | – | 30 µM (≈ 6.07 µg/mL) | Stable | 194 nM | Nc1nc(-c2ccco2)c2nn[nH]c2n1 | – | – | inactive | inactive | – | – | – | – | –
– | 183 nM | 341 nM | 282 nM | 30 µM (≈ 9.19 µg/mL) | Stable | 3 nM | Cc1ccccc1Cn1nnc2c(-c3ccco3)nc(N)nc21 | – | – | inactive | inactive | – | – | – | – | –
– | 700 nM | 2580 nM | 132 nM | 30 µM (≈ 10.1 µg/mL) | Stable | 11.1 nM | NC(=O)c1cccc(Cn2nnc3c(-c4ccco4)nc(N)nc32)c1 | – | – | inactive | inactive | – | – | – | – | –
– | 931 nM | 1020 nM | 225 nM | – | – | 14.5 nM | Nc1nc(-c2ccco2)c2nnn(Cc3cccnc3)c2n1 | – | – | – | – | inactive | inactive | – | – | –
– | 50 nM | 251 nM | 397 nM | – | – | 1.5 nM | CC(C)c1cc(Cn2nnc3c(-c4ccco4)nc(N)nc32)ccc1N | – | – | – | – | inactive | inactive | – | – | –
– | 190 nM | 752 nM | 46 nM | – | – | 1.5 nM | Nc1ccc(Cn2nnc3c(-c4ccco4)nc(N)nc32)cc1 | – | – | – | – | – | – | – | – | Active
– | 231 nM | 844 nM | 646 nM | 30 µM (≈ 10.1 µg/mL) | Stable | 3.7 nM | Nc1nc(-c2ccco2)c2nnn(Cc3cccc([N+](=O)[O-])c3)c2n1 | – | – | inactive | inactive | – | – | – | – | –
– | 40 nM | 636 nM | 181 nM | – | – | 1.6 nM | CNc1ccc(Cn2nnc3c(-c4ccco4)nc(N)nc32)cc1 | – | – | – | – | – | – | – | – | Active
– | 2960 nM | 2810 nM | 1290 nM | 30 µM (≈ 9.34 µg/mL) | Stable | 400 nM | Nc1nc(-c2cnn[nH]2)c2nnn(Cc3ccccc3F)c2n1 | – | – | inactive | inactive | – | – | – | – | –
– | 132 nM | 693 nM | 630 nM | – | – | 3.9 nM | N#Cc1cccc(Cn2nnc3c(-c4ccco4)nc(N)nc32)c1 | – | – | – | – | – | – | – | – | –
